Assays:
Androgen receptor = target: T1, Androgen receptor (Homo sapiens, UniProt P10275); assay: Antagonist activity against the Androgen Receptor (AR)
T1 sequence (P10275 whole entry): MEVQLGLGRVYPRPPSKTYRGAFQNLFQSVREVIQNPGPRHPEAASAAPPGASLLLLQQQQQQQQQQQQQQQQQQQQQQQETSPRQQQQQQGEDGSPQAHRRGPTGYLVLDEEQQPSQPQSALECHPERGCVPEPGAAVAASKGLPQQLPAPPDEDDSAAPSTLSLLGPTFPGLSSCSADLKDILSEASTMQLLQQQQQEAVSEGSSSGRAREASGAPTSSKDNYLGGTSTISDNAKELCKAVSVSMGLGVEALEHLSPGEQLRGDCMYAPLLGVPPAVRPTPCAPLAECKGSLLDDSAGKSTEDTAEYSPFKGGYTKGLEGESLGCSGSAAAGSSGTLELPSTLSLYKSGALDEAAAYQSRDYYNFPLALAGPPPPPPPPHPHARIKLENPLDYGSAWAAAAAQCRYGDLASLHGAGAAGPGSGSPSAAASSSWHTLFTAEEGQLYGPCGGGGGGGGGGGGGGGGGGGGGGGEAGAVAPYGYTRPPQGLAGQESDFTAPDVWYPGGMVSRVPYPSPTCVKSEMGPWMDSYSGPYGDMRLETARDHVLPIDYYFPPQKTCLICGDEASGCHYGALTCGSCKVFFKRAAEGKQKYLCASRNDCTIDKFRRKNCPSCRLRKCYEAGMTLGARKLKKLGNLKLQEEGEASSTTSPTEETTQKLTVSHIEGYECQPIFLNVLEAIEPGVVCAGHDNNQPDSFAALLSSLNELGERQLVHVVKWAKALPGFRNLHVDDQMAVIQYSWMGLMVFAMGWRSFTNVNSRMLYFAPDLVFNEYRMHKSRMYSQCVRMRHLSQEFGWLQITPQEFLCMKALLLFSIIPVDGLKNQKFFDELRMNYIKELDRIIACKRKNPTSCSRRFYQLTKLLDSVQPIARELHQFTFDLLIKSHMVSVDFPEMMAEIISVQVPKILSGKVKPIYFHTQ

Glucocorticoid receptor = target: T2, Glucocorticoid receptor (Homo sapiens, UniProt P04150); assay: Antagonist activity against the Glucocorticoid Receptor (GR); assay type: functional
T2 sequence (P04150 whole entry): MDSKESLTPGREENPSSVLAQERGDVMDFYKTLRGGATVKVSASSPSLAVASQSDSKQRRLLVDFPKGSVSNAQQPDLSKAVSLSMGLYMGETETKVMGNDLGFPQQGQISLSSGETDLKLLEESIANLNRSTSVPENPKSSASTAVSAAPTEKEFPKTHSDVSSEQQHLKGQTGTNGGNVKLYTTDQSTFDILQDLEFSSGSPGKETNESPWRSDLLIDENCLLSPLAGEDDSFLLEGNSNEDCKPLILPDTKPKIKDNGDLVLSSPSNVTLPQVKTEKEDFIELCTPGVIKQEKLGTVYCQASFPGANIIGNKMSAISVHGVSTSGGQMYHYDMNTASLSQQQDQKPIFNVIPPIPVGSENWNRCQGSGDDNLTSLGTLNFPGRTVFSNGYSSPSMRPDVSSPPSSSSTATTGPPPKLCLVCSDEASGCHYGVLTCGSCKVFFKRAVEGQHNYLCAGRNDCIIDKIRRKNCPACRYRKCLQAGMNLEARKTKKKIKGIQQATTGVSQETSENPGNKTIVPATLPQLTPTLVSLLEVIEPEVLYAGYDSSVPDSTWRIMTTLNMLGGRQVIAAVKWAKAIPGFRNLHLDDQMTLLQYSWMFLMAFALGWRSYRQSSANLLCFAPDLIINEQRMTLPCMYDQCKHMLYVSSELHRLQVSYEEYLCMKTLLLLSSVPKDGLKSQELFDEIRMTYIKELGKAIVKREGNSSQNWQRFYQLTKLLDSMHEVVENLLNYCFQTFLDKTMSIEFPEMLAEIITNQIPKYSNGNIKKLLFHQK

Progesterone receptor = target: T3, Progesterone receptor (Homo sapiens, UniProt P06401); assay: Agonist activity against progesterone receptor (PR) in an alkaline phosphatase assay in the T47D human breast carcinoma cell line; assay type: functional, cell-based
T3 sequence (P06401 whole entry): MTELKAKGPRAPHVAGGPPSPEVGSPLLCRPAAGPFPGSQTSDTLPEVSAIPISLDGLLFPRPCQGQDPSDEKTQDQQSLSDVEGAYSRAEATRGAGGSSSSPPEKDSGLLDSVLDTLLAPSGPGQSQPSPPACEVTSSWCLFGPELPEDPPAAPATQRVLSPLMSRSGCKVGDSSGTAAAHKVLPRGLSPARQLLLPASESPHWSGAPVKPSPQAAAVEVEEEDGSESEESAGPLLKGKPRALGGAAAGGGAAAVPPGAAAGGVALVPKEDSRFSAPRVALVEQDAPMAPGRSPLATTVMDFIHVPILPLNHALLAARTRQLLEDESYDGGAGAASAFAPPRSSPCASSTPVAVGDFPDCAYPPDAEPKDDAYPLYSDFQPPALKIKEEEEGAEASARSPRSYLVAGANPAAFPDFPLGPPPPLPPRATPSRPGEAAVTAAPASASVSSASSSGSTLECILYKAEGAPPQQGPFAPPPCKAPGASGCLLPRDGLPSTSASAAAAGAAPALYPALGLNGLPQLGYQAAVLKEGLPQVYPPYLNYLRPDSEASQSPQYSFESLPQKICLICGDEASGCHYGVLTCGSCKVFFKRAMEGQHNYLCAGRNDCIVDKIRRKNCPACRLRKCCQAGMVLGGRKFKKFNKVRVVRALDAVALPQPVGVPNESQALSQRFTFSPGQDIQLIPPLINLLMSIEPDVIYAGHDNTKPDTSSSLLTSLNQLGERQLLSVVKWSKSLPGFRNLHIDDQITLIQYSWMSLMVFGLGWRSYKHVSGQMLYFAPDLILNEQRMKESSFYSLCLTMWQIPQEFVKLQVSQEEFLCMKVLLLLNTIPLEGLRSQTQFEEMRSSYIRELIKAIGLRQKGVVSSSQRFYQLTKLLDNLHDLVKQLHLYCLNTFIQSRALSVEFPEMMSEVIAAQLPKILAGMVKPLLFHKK
Summary of the method: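 T47D human breast carcinoma cells scored for PR agonism via alkaline phosphatase read-out; EC50 taken as the mean of at least duplicate determinations.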

Structure (SMILES): CC1(C)OC(=O)Nc2ccc(-c3cc(F)cc(C#N)c3)cc21
- IC50 (Androgen receptor): 1290 nM
- IC50 (Glucocorticoid receptor): 1760 nM
- EC50 (Progesterone receptor): 90 nM

Structure (SMILES): CC1(C)OC(=O)Nc2ccc(-c3ccc(F)c(Cl)c3)cc21
- IC50 (Androgen receptor): 207 nM
- IC50 (Glucocorticoid receptor): 2580 nM

Structure (SMILES): CC1(C)OC(=O)Nc2ccc(-c3csc(C#N)c3)cc21
- IC50 (Androgen receptor): 280 nM
- IC50 (Glucocorticoid receptor): 1860 nM
- EC50 (Progesterone receptor): 61.1 nM

Structure (SMILES): CC1(C)OC(=O)Nc2ccc(-c3coc(C#N)c3)cc21
- IC50 (Androgen receptor): 129 nM
- IC50 (Glucocorticoid receptor): > 10000 nM
